Experimental data published in ChEMBL document CHEMBL3045304, “Sesquiterpene lactones with potential use as natural herbicide models. 2. guaianolides” (2000).
Calls of active or inactive are those of the source. The rule behind the calls is not given here.

How the values were obtained:
Lepidium sativum [1] = experiment: Inhibition of germination of Lepidium sativum at 0.1 mM or 1 mM after 5 days relative to untreated control; format: functional
Solanum lycopersicum [2] = experiment: Stimulation of hypocotyl length of Solanum lycopersicum cv. Tres Cantos (tomato) at 0.1 mM or 1 mM after 5 days relative to untreated control; format: functional
Outline: (§1)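 Lettuce and tomato seeds, 25 per dish on filter paper, received 5 mL test solution. Incubation was 5 days in the dark at 25 °C, with four replicates per concentration. Solutions were made at 10^-3 or 10^-4 M in 10 mM MES, diluted serially, and adjusted to pH 6.0. Parallel controls were run. Results are % difference from control.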

Lepidium sativum [3] = experiment: Stimulation of root length of Lepidium sativum at 0.1 mM or 1 mM after 5 days relative to untreated control; format: functional
Triticum aestivum [4] = experiment: Stimulation of hypocotyl length of Triticum aestivum cv. Cortex (wheat) at 0.1 mM or 1 mM after 5 days relative to untreated control; format: functional
Outline: (§2)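 Wheat: 10 seeds per dish on filter paper with 5 mL test solution, 5 days in the dark at 25 °C, 10 replicates per concentration. Stock test solutions were 10^-3 or 10^-4 M in 10 mM MES, with lower levels made by dilution, all at pH 6.0. Parallel controls were run. Output is % difference from control.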

Lactuca sativa [5] = experiment: Stimulation of germination of Lactuca sativa cv. Roman (lettuce) at 0.1 mM or 1 mM after 5 days relative to untreated control; format: functional; outline: as §1
Lactuca sativa [6] = experiment: Inhibition of germination of Lactuca sativa cv. Roman (lettuce) at 0.1 mM or 1 mM after 5 days relative to untreated control; format: functional; outline: as §1
Allium cepa [7] = experiment: Inhibition of hypocotyl length of Allium cepa cv. Valenciana (onion) at 0.1 mM or 1 mM after 5 days relative to untreated control; format: functional
Allium cepa [8] = experiment: Stimulation of hypocotyl length of Allium cepa cv. Valenciana (onion) at 0.1 mM or 1 mM after 5 days relative to untreated control; format: functional
Lactuca sativa [9] = experiment: Inhibition of root length of Lactuca sativa cv. Roman (lettuce) at 0.1 mM or 1 mM after 5 days relative to untreated control; format: functional; outline: as §1
Allium cepa [10] = experiment: Inhibition of germination of Allium cepa cv. Valenciana (onion) at 0.1 mM or 1 mM after 5 days relative to untreated control; format: functional
Allium cepa [11] = experiment: Stimulation of germination of Allium cepa cv. Valenciana (onion) at 0.1 mM or 1 mM after 5 days relative to untreated control; format: functional
Triticum aestivum [12] = experiment: Inhibition of germination of Triticum aestivum cv. Cortex (wheat) at 0.1 mM or 1 mM after 5 days relative to untreated control; format: functional; outline: as §2
Triticum aestivum [13] = experiment: Inhibition of hypocotyl length of Triticum aestivum cv. Cortex (wheat) at 0.1 mM or 1 mM after 5 days relative to untreated control; format: functional; outline: as §2
Allium cepa [14] = experiment: Stimulation of root length of Allium cepa cv. Valenciana (onion) at 0.1 mM or 1 mM after 5 days relative to untreated control; format: functional
Solanum lycopersicum [15] = experiment: Stimulation of germination of Solanum lycopersicum cv. Tres Cantos (tomato) at 0.1 mM or 1 mM after 5 days relative to untreated control; format: functional; outline: as §1
Lactuca sativa [16] = experiment: Inhibition of hypocotyl length of Lactuca sativa cv. Roman (lettuce) at 0.1 mM or 1 mM after 5 days relative to untreated control; format: functional; outline: as §1
Solanum lycopersicum [17] = experiment: Inhibition of root length of Solanum lycopersicum cv. Tres Cantos (tomato) at 0.1 mM or 1 mM after 5 days relative to untreated control; format: functional; outline: as §1
Lactuca sativa [18] = experiment: Stimulation of root length of Lactuca sativa cv. Roman (lettuce) at 0.1 mM or 1 mM after 5 days relative to untreated control; format: functional; outline: as §1
Solanum lycopersicum [19] = experiment: Inhibition of hypocotyl length of Solanum lycopersicum cv. Tres Cantos (tomato) at 0.1 mM or 1 mM after 5 days relative to untreated control; format: functional; outline: as §1
Triticum aestivum [20] = experiment: Stimulation of root length of Triticum aestivum cv. Cortex (wheat) at 0.1 mM or 1 mM after 5 days relative to untreated control; format: functional; outline: as §2
Allium cepa [21] = experiment: Inhibition of root length of Allium cepa cv. Valenciana (onion) at 0.1 mM or 1 mM after 5 days relative to untreated control; format: functional
Triticum aestivum [22] = experiment: Inhibition of root length of Triticum aestivum cv. Cortex (wheat) at 0.1 mM or 1 mM after 5 days relative to untreated control; format: functional; outline: as §2
Lepidium sativum [23] = experiment: Inhibition of root length of Lepidium sativum at 0.1 mM or 1 mM after 4 days relative to untreated control
Solanum lycopersicum [24] = experiment: Inhibition of germination of Solanum lycopersicum cv. Tres Cantos (tomato) at 0.1 mM or 1 mM after 5 days relative to untreated control; format: functional; outline: as §1
Solanum lycopersicum [25] = experiment: Stimulation of root length of Solanum lycopersicum cv. Tres Cantos (tomato) at 0.1 mM or 1 mM after 5 days relative to untreated control; format: functional; outline: as §1
Lepidium sativum [26] = experiment: Inhibition of germination of Lepidium sativum at 0.1 mM or 1 mM after 4 days relative to untreated control; set-up: scale not given: the % may be the effect or the level left
Triticum aestivum [27] = experiment: Stimulation of germination of Triticum aestivum cv. Cortex (wheat) at 0.1 mM or 1 mM after 5 days relative to untreated control; format: functional; outline: as §2
Lactuca sativa [28] = experiment: Stimulation of hypocotyl length of Lactuca sativa cv. Roman (lettuce) at 0.1 mM or 1 mM after 5 days relative to untreated control; format: functional; outline: as §1
Lepidium sativum [29] = experiment: Inhibition of hypocotyl length of Lepidium sativum at 0.1 mM or 1 mM after 4 days relative to untreated control
Lepidium sativum [30] = experiment: Stimulation of hypocotyl length of Lepidium sativum at 0.1 mM or 1 mM after 5 days relative to untreated control; format: functional
Allium cepa [31] = experiment: Stimulation of root length of Allium cepa cv. Valenciana (onion) at 0.1 mM or 1 mM after 7 days relative to untreated control
Allium cepa [32] = experiment: Stimulation of hypocotyl length of Allium cepa cv. Valenciana (onion) at 0.1 mM or 1 mM after 7 days relative to untreated control
Allium cepa [33] = experiment: Stimulation of germination of Allium cepa cv. Valenciana (onion) at 0.1 mM or 1 mM after 7 days relative to untreated control
Allium cepa [34] = experiment: Inhibition of hypocotyl length of Allium cepa cv. Valenciana (onion) at 0.1 mM or 1 mM after 7 days relative to untreated control
Lepidium sativum [35] = experiment: Inhibition of germination of Lepidium sativum at 0.1 mM or 1 mM after 4 days relative to untreated control

SMILES	Activity (Solanum lycopersicum [2])	Activity (Lepidium sativum [3])	Activity (Triticum aestivum [4])	Activity (Lactuca sativa [5])	inhibition (INH) (Lactuca sativa [9])	inhibition (INH) (Triticum aestivum [12])	inhibition (INH) (Triticum aestivum [13])	Activity (Solanum lycopersicum [15])	inhibition (INH) (Lactuca sativa [16])	Activity (Lactuca sativa [18])	inhibition (INH) (Solanum lycopersicum [19])	Activity (Triticum aestivum [20])	Activity (Solanum lycopersicum [25])	Activity (Triticum aestivum [27])	Activity (Lactuca sativa [28])	Activity (Lepidium sativum [30])	inhibition (Lactuca sativa [6])	inhibition (Allium cepa [10])	Activity (Allium cepa [31])	Activity (Allium cepa [32])	also measured
C=C1C(=O)C[C@H]2C(=C)CC[C@H]3C(=C)C(=O)O[C@@H]3[C@@H]12 [DEHYDROZALUZANIN C]	>40%	>40%	>40%	>40%	>40%	>40%	>40%	>40%	>40%	>40%	>40%	>40%	>40%	>40%	>40%	>40%	–	–	–	–	inhibition (INH) (Lepidium sativum [1]): >40%; inhibition (INH) (Lactuca sativa [6]): >40%; inhibition (INH) (Allium cepa [7]): >40%; Activity (Allium cepa [8]): >40%; inhibition (INH) (Allium cepa [10]): >40%; Activity (Allium cepa [11]): >40%; Activity (Allium cepa [14]): >40%; inhibition (INH) (Solanum lycopersicum [17]): >40%; inhibition (INH) (Allium cepa [21]): >40%; inhibition (INH) (Triticum aestivum [22]): >40%; inhibition (INH) (Lepidium sativum [23]): >40%; inhibition (INH) (Solanum lycopersicum [24]): >40%; Activity (Lepidium sativum [26]): >40%; inhibition (INH) (Lepidium sativum [29]): >40%
C=C1[C@@H]2[C@H]3OC(=O)C(=C)[C@@H]3CCC(=C)[C@@H]2C[C@@H]1O [ZALUZANIN C]	inactive	<20%	20%	inactive	20%	<20%	20%	inactive	20%	20%	–	20%	<20%	<20%	20%	inactive	inactive	inactive	inactive	inactive	inhibition (INH) (Lepidium sativum [1]): <20%; inhibition (INH) (Solanum lycopersicum [17]): <20%; inhibition (Solanum lycopersicum [19]): inactive; inhibition (Allium cepa [21]): inactive; inhibition (INH) (Triticum aestivum [22]): 20%; inhibition (INH) (Lepidium sativum [23]): <20%; Activity (Allium cepa [33]): inactive; inhibition (Solanum lycopersicum [24]): inactive; Activity (Lepidium sativum [26]): <20%; inhibition (Allium cepa [34]): inactive; inhibition (Lepidium sativum [29]): inactive
CC(=O)O[C@H]1CC(C)=C2C(=O)C=C(C)[C@@H]2[C@H]2OC(=O)[C@H](C)[C@H]21 [8ALPHA-ACETOXYACHILLIN]	<20%	inactive	<20%	inactive	<20%	20%	<20%	inactive	<20%	<20%	<20%	inactive	inactive	20%	<20%	inactive	inactive	inactive	inactive	inactive	Activity (Lepidium sativum [35]): inactive; inhibition (Lepidium sativum [35]): inactive; inhibition (Solanum lycopersicum [17]): inactive; inhibition (Allium cepa [21]): inactive; inhibition (Triticum aestivum [22]): inactive; inhibition (Lepidium sativum [23]): inactive; Activity (Allium cepa [33]): inactive; inhibition (Solanum lycopersicum [24]): inactive; inhibition (Allium cepa [34]): inactive; inhibition (Lepidium sativum [29]): inactive
CC1=CC(=O)C2=C(C)C[C@H](O)[C@H]3[C@H](OC(=O)[C@@H]3C)[C@@H]12 [8ALPHA-HYDROXYACHILLIN]	<20%	inactive	inactive	inactive	–	–	–	<20%	–	inactive	<20%	inactive	inactive	inactive	inactive	inactive	inactive	inactive	inactive	inactive	inhibition (Lactuca sativa [9]): inactive; inhibition (Triticum aestivum [12]): inactive; Activity (Lepidium sativum [35]): inactive; inhibition (Lepidium sativum [35]): inactive; inhibition (Triticum aestivum [13]): inactive; inhibition (Lactuca sativa [16]): inactive; inhibition (Solanum lycopersicum [17]): inactive; inhibition (Allium cepa [21]): inactive; inhibition (Triticum aestivum [22]): inactive; inhibition (Lepidium sativum [23]): inactive; Activity (Allium cepa [33]): inactive; inhibition (INH) (Solanum lycopersicum [24]): <20%; inhibition (Allium cepa [34]): inactive; inhibition (Lepidium sativum [29]): inactive
